{"data": "Results pooled from the literature", "target": "Serine/threonine-protein kinase VRK2 (VRK2, Homo sapiens, UniProt Q86Y07)", "note": "Compare with care: the assays were run in different laboratories."}
{"SMILES": "CC1CCCN1c1nccc(-c2cnn3ncccc23)n1 (centres unmarked)", "read-out": "binding", "tested at": "1 µM", "remaining binding": "100%"}
{"SMILES": "CN([C@@H]1CCc2c(CC(=O)O)c3cc(S(C)(=O)=O)ccc3n2C1)S(=O)(=O)c1ccc(F)cc1", "read-out": "cell-free assay", "method": "competition with immobilised ligand", "tested at": "1 µM", "remaining binding": "94%"}
{"SMILES": "O=C(NCCCN1CCOCC1)c1ccc(Nc2ncc(Cl)c(-c3ccc(Cl)s3)n2)cc1", "read-out": "binding", "method": "competition with immobilised ligand", "tested at": "1 µM", "remaining binding": "64%"}
{"SMILES": "COc1cnc(Nc2cccc(S(N)(=O)=O)c2)nc1N1CCN(c2ccccc2)CC1", "read-out": "binding", "method": "competition with immobilised ligand", "tested at": "1 µM", "remaining binding": "69%"}
{"SMILES": "CC(C)CC(=O)N1CCc2nc(-c3ccc(Br)cc3)nc(N(C)Cc3ccccc3)c2C1", "read-out": "cell-free assay", "method": "competition with immobilised ligand", "tested at": "0.1 µM", "remaining binding": "77%"}
{"SMILES": "O=C(Nc1c[nH]nc1C(=O)NC1CCNCC1)c1cc(F)cc(F)c1", "read-out": "binding", "method": "competition with immobilised ligand", "tested at": "1 µM", "remaining binding": "100%"}
{"SMILES": "O=C(c1ccc(Nc2nccc(-c3cc4ccccc4s3)n2)cc1)N1CCC(N2CCCC2)CC1", "read-out": "binding", "method": "competition with immobilised ligand", "tested at": "1 µM", "remaining binding": "35%"}
{"SMILES": "CC1=C(C#N)C(c2ccc3c(c2)c(NC(=O)c2ccccc2C)nn3C)C(C#N)=C(C)N1", "read-out": "cell-free assay", "method": "competition with immobilised ligand", "tested at": "1 µM", "remaining binding": "72%"}
{"SMILES": "C[C@H]1CCN(c2nccc(-c3cnn4ncccc34)n2)C1", "read-out": "binding", "tested at": "1 µM", "remaining binding": "81%"}
{"SMILES": "Nc1ncc2c(n1)-c1c([nH]c3ccc(C#CC4CC4)cc13)CCCC2", "read-out": "binding", "method": "competition with immobilised ligand", "tested at": "1 µM", "remaining binding": "100%"}
{"SMILES": "CN(C)c1nccc(-c2cnn3ncccc23)n1", "read-out": "binding", "tested at": "1 µM", "remaining binding": "80%"}
{"SMILES": "CCCNc1nc(C#Cc2ccc(Cl)s2)nc2c1ncn2[C@H]1[C@H](O)[C@H](O)[C@]2(C(=O)NC)C[C@H]12", "read-out": "binding", "method": "competition with immobilised ligand", "tested at": "10 µM", "remaining binding": "31%"}
{"SMILES": "c1cncc(-c2cccc(Nc3nccc(NC4CCCCC4)n3)c2)c1", "read-out": "binding", "method": "competition with immobilised ligand", "tested at": "10 µM", "remaining binding": "82%"}
{"SMILES": "Cc1cnn2ncc(-c3ccnc(N(C)C)n3)c2c1", "read-out": "binding", "tested at": "1 µM", "remaining binding": "96%"}
{"SMILES": "C=CC(=O)N1CCC(C(=O)NCC(=O)N2CCN(c3nc(-c4cnc(N)nc4C(F)F)nc(N4CCOCC4)n3)CC2)CC1", "read-out": "binding", "method": "competition with immobilised ligand", "tested at": "1 µM", "remaining binding": "93%"}
{"SMILES": "CC(=O)C1=C(C)N(c2cccc(C(F)(F)F)c2)C(=O)N[C@@H]1c1ccc(C#N)nc1", "read-out": "cell-free assay", "method": "competition with immobilised ligand", "tested at": "1 µM", "remaining binding": "77.6%"}
{"SMILES": "O=C(c1ccc(Nc2ncc(Cl)c(-c3cc4ccccc4s3)n2)cc1)N1CCC(N2CCCC2)CC1", "read-out": "binding", "method": "competition with immobilised ligand", "tested at": "1 µM", "remaining binding": "70%"}
{"SMILES": "N[C@H]1CCN(c2nccc(-c3cnn4ncccc34)n2)C1", "read-out": "binding", "tested at": "1 µM", "remaining binding": "83%"}
{"SMILES": "CNC(=O)[C@@H]1CC[C@@H](n2c(-c3ccc4cnccc4c3)nc3ccc(C(=O)NCc4cccc(C(N)=O)c4)cc32)C1", "read-out": "binding", "method": "competition with immobilised ligand", "tested at": "1 µM", "remaining binding": "100%"}
{"SMILES": "Cc1c(NC(=O)c2cc(C(N)=O)nc3cc(F)ccc23)c(C(F)(F)F)nn1Cc1ccc(C(C)(C)C)cc1", "read-out": "cell-free assay", "method": "competition with immobilised ligand", "tested at": "1 µM", "remaining binding": "95%"}
{"SMILES": "CN(CCCC(F)(F)F)c1nccc(-c2cnn3ncccc23)n1", "read-out": "binding", "tested at": "1 µM", "remaining binding": "100%"}
{"SMILES": "O=C(N1CCS(=O)(=O)CC1)N1C[C@H](c2ccc(OC(F)(F)F)cc2)C[C@H](c2nc(C3CC3)no2)C1", "read-out": "cell-free assay", "method": "competition with immobilised ligand", "tested at": "1 µM", "remaining binding": "90%"}
{"SMILES": "C[C@@H](c1ccc(-n2cnc3c(N)ncnc32)cc1)N1CCc2nn(C)c(Cc3ccccc3)c2C1=O", "read-out": "binding", "method": "competition with immobilised ligand", "tested at": "0.1 µM", "remaining binding": "47%"}
